# ERAP1 inh – ERAP1 (human) enzyme inhibition | inhibition, % at 10.7 µM | AID 652197 | actives 0.15% (n = 340,000) | recombinant ERAP1, Leu-AMC fluorescence, 60 min | Q9NZ08;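 active = mean replicate inhibition of at least 30%, or all replicates individually reaching that 30% level; inactive = mean below 30% and not every replicate reaching it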;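 note: 0% = neutral control wells and 100% = L-leucinethiol positive control wells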
# Env fusion inh – blocks HIV Env-driven cell-cell fusion; actives 1.1% (n = 360,000); HeLa-JRFL Env/CEM21 cell fusion, luciferase; inhibition, % at 12.3 µM;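 active = mean replicate inhibition score of at least 50 and every replicate individually at or above 50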;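 note: 0% = plate neutral controls and 100% = maraviroc near 300 nM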
# Cneo AK release – Cryptococcus neoformans lysis via adenylate kinase release; C. neoformans lysis, adenylate kinase release luminescence, 4 h; normalised: neutral wells 0, clomiphene wells 100; lysis activity, % at 15 µM; actives 0.2% (n = 360,000); AID 651654;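 active = mean lysis activity across replicates of at least 80%, whatever share of replicates individually reach that level; inactive = mean lysis activity below 80%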
#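 Test system: log-phase Cryptococcus neoformans yeast cells; Quantity: yeast cell density of 5 × 10^6 cells/mL; Buffer or medium: YPD; Doses: single compound concentration per well; Timing: 4 h at 37 °C static, read 1 h later; Measured by: AK luminescence; Read-out basis: lysis from increased AK signal; Control set: Clomiphene as positive control.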
# PGC1a acetyl inh – PGC1a acetylation modulation, inhibitor mode; actives 0.17% (n = 350,000); inhibition, % at 15.6 µM; U2OS PGC1a acetylation, AlphaScreen anti-acetyl-lysine; with virally co-expressed GCN5 acetyltransferase;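 active = every replicate shows inhibition of at least 40%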;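 note: 0% = neutral control wells and 100% = positive control wells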
# FGF22 binding – FGF22 (human) thermal shift binding; recombinant FGF22 thermal shift, SYPRO orange fluorescence; percent of sucrose octasulfate shift, DMSO zero; actives 1.5% (n = 340,000); Q9HCT0; activity (Tm shift, normalised), % at 9.99 µM; AID 651658;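 active = mean Tm shift, scaled 0 neutral to 100 positive control, at about 1.3% or above, every replicate too, limit read from the data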
# rRNA inh HTS – selective bacterial rRNA inhibition in E. coli; E. coli WT GFP vs humanized-ribosome RFP mutants, fluorescence, 24 h; hits give low values; DMSO median 0, no signal -100; GFP signal change (wild-type ribosome), % (concentration not given with the values); actives 1.6% (n = 350,000); AID 720706;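 active = significant combined selectivity score with lowered wild-type GFP, culture density cut under 30%, mutant RFP and density less affected; inactive = any of these conditions unmet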
# The depositor's hits bear a star; i = inactive; . = not tested or not shown; ! = not confirmed by another sample; [ ] = remark or other dose. In the library only some 3.5% were active in any assay of this set; here they are far more common.
SMILES,ERAP1 inh,Env fusion inh,Cneo AK release,PGC1a acetyl inh,FGF22 binding,rRNA inh HTS
O=C(CSc1nnc(-c2ccccc2)c(-c2ccccc2)n1)NCC1CCCO1 (stereo not given),2.6,-10.5,-2.5,11.9,43.2*,-5.9
O=C(NCCNC(=O)c1ccccn1)c1ccc(F)cc1,-6.2,-5.2,2.4,4.5,42.8,6.6
O=S(=O)(Nc1ccccc1Cl)c1ccc(-c2ccccn2)s1,3.4,11.9,-2.6,-8.9,0.2,-36.6*
CCS(=O)(=O)C1=NN2C(=N)/C(=C\c3ccc(SCc4ccco4)o3)C(=O)N=C2S1,.,-44.1,.,.,.,.
Nc1nc(NCc2ccco2)nc(N2CCN(Cc3ccccc3)CC2)c1[N+](=O)[O-],-1.2,-3.5,-1.2,-12.4,0.2,-23.9*
O=C(c1cccs1)N1CCN=C1SCc1ccccc1F,-7.3,-12.6,1.3,-11.3,43.2*,.
O=C(CN(Cc1ccc(Cl)cc1)C(=O)CNS(=O)(=O)c1ccccc1)NCC1CCCO1 (stereo not given),0.3,-3.4,-1.9,.,0.1,0.0
CC(=O)Nc1ccc(S(=O)(=O)N2CCCC2C(=O)Nc2ccc(F)cc2)cc1 (stereo not given),-1.2,-5.4,-1.7,1.7,-0.2,-0.3
CC1=[N+](C)N(c2ccccc2)C(=O)C1N=Cc1ccccc1Cl (stereo not given),5.7,-3.6,2.6,.,-0.3,9.0
CC1=C([N+](=O)[O-])C(c2cccc(Br)c2)C2=C(N1)c1ccccc1C2=O (stereo not given),.,138.5*,5.9,4.7,.,.
CNC(=S)N1CCc2cc(OC)c(OC)cc2C1COc1ccc(F)cc1 (stereo not given),-6.7,-1.7,.,-16.3,-0.1,-4.4
C[C@H]1CN([C@@H](C)CO)C(=O)c2cccc(N(C)C)c2O[C@@H]1CN(C)S(C)(=O)=O,1.6,-0.5[16.7 µM],2.0,-7.5,0.1,0.9
C[C@H]1CN([C@@H](C)CO)C(=O)Cc2cc(NC(=O)Nc3cccc4ccccc34)ccc2O[C@H]1CN(C)S(=O)(=O)c1cccs1,.,45.2[16.7 µM],100.9*,-5.2,-0.2,2.0
C=CCn1c(O)c(C=Nc2ccccc2)sc1=S,1.6,-15.7,7.8,1.8,0.2,-22.0*
O=C(NC1CCCCC1)c1ccc(S(=O)(=O)N2CCCCC2)cc1,.,3.4,-2.1,8.8,.,.
CCc1cccc(NC(=O)c2snc3c(=O)[nH]cnc23)c1,.,.,-3.8,1.4,.,.
COc1ccc(NC(=O)N(C)C[C@@H]2Oc3c(NC(=O)c4ccncc4)cccc3C(=O)N([C@@H](C)CO)C[C@@H]2C)cc1,0.4,5.2[16.7 µM],-3.4,9.6,0.1,2.9
COc1ccc(C(=O)C(Cc2cc(C(C)=O)ccc2OC)N2CCCC2)cc1 (stereo not given),.,-5.0,.,.,0.4,-2.3
COc1ccc(CC(=O)Nc2nc(-c3ccncc3)cs2)cc1,7.6,-14.3,.,.,0.0,-0.5
C[C@H](O)C#Cc1cnc2c(c1)C(=O)N([C@@H](C)CO)C[C@@H](C)[C@@H](CN(C)C(=O)Cc1ccncc1)O2,-4.6,-16.2[16.7 µM],114.8*,12.8,-0.1,-0.4
O=C(NC(=S)NCc1ccco1)c1ccc([N+](=O)[O-])cc1,1.4,-34.4,.,.,0.1,-5.5*
COc1ccc2[nH]c(=O)c(CN(Cc3cccs3)S(=O)(=O)c3cccc4nsnc34)cc2c1,.,70.0*,-0.9,4.2,.,.
O=c1oc2ccccc2cc1-c1cn2ccccc2n1,2.5,36.0,.,-9.6,0.1,13.1
CNC(=O)CSc1nc2c([nH]c3ccccc32)c(=O)n1CCOC,-2.0,-8.4,.,.,43.9*,-3.1
O=C(NCC[C@@H]1CC[C@@H](NC(=O)c2cnccn2)[C@H](CO)O1)Nc1ccc(F)cc1,1.1,0.6[16.7 µM],-1.6,-0.2,0.3,-0.5
O=C(CCN1CCCCC1)N[C@@H]1CC[C@@H](CCn2cc(-c3ccccc3)nn2)O[C@@H]1CO,-3.1,74.9*[16.7 µM],-0.4,-6.8,0.2,-0.1
CN(C)CCCNC(=O)/C(=C\c1ccc(-c2cccc([N+](=O)[O-])c2)o1)NC(=O)c1ccccc1,3.1,-5.5,.,.,-0.1,12.5
COC(=O)CC#C[C@H](C)[C@@H](NS(=O)(=O)c1ccc(C)cc1)C1CCCCC1,-0.3,-3.1,.,.,42.0,-7.4
C[C@@H](C(=O)NCc1ccccc1)[C@@H]1C[C@@]1(C)[C@@H](NC(=O)OCc1ccccc1)c1ccccc1,.,-26.0,0.7,-8.2,-0.1,-13.9
O=C1CN(C(=O)COC(=O)CNC(=O)c2ccc(Cl)cc2)c2ccccc2N1,-0.2,-3.8,.,7.4,0.0,-4.3
